{
  "source": "paper PMC12279052",
  "about": "(RSC Advances, 2025)",
  "key": {"[1]": {"experiment": "Conductivity in low concentration region", "format": "physicochemical", "conditions": "in water", "procedure,_shortened": "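Conductivity of aqueous test compound solutions was measured at each temperature in double-distilled deionized water (0.8 − 1.0 × 10−4 S m−1 at 298.15 K). The digital meter and electrode were calibrated with standard KCl, and the thermostat held ±0.02 K; relative standard uncertainty was ±3%.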"}, "[2]": {"tested_on": "Escherichia coli ATCC25922", "experiment": "Antibacterial activity, broth dilution MIC", "format": "cell-based", "conditions": "E. coli, n = 3"}, "[3]": {"tested_on": "human lung cancer cell line A549", "experiment": "Cell toxicity assay, MTT", "format": "cell-based", "conditions": "A549, MTT, 24 h, n = 3"}, "[4]": {"experiment": "Density measurement, apparent molar volume at infinite dilution in water", "format": "physicochemical", "conditions": "aqueous solution", "procedure,_shortened": "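Solution density was measured with a vibrating-tube densitometer calibrated with dry air and double-distilled water, with Peltier temperature control at ±0.01 K and density uncertainty 2.0 × 10−4 g cm−3. Apparent molar volumes were computed versus molality. Infinite-dilution values came from the Redlich–Mayer equation with empirical parameters Sv and Bv.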"}, "[5]": {"experiment": "Aggregation in water by electrical conductivity", "format": "physicochemical", "conditions": "for cmc: conductivity, water; for ionization degree α: micelle (cmc); for ΔG^0m / ΔH^0m / ΔS^0m / −TΔS^0m: micellization (cmc)", "procedure,_shortened": "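Conductivity of aqueous test compound solutions was measured with a digital conductivity meter and electrode, calibrated against standard KCl, with a thermostat holding ±0.02 K and ±3% relative uncertainty. cmc and cac were taken from the break points, found by fitting the Aguiar equation. α came from the ratio of post- to pre-transition slopes (A2/A1), and micellization thermodynamic functions from the mass action model.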"}, "[6]": {"experiment": "Steady-state fluorescence with pyrene probe", "format": "physicochemical", "conditions": "298.15 K", "procedure,_shortened": "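Pyrene (1 μM) served as probe at 298.15 K. Excitation was 335 nm, emission 355–650 nm, slits 2.5 nm, 700 V, 240 nm min−1, in a 1 cm quartz cuvette. cmc came from a Boltzmann fit of I1/I3 (373/384 nm). For Nagg, test compound at 2.5 cmc was quenched with cetylpyridinium chloride at 0.2–1.0 × 10−4 mol dm−3, and Nagg was derived from linear ln(I0/I) versus [Q].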"}, "[7]": {"experiment": "Octanol–water partition coefficient, shake-flask method", "format": "physicochemical", "procedure,_shortened": "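Shake-flask partitioning was run at 25 and 37 °C in water, SGF (pH 1.2), SIF (pH 6.8) or SBF (pH 7.4). Fluids were prepared per USP without enzyme and pre-saturated with n-octanol (24 h shaking, 24 h separation). Test compound in buffer-saturated octanol (5 mL) was shaken 24 h with 5 mL octanol-saturated buffer, then centrifuged 10 min. The octanol phase was read by UV at 200 nm, and log Ko/w = log Co/(C−Co).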"}, "[8]": {"tested_on": "Cutibacterium acnes ATCC6919", "experiment": "Antibacterial activity, broth dilution MIC", "format": "cell-based", "conditions": "C. acnes, n = 3"}, "[9]": {"experiment": "Thermal stability by TG/DTG", "format": "physicochemical", "conditions": "first decomposition process, 10 K min^−1, argon", "procedure,_shortened": "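Simultaneous thermal analysis ran from 30–500 °C at 10 K min−1 on 3–5 mg sample in an Al2O3 crucible, with α-Al2O3 as reference. Argon served as protective gas at 20 mL min−1 and as purge gas at 60 mL min−1.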"}, "[10]": {"tested_on": "Staphylococcus aureus ATCC29213", "experiment": "Antibacterial activity, broth dilution MIC", "format": "cell-based", "conditions": "S. aureus, n = 3"}, "[11]": {"tested_on": "Candida albicans ATCC10231", "experiment": "Antimicrobial activity, broth dilution MIC", "format": "cell-based", "conditions": "C. albicans, n = 3"}, "[12]": {"tested_on": "human hepatocellular carcinoma cell line HepG2", "experiment": "Cell toxicity assay, MTT", "format": "cell-based", "conditions": "HepG2, MTT, 24 h, n = 3"}},
  "data": [
    {"compound": "CCCCCCCCC(=O)O.O=C1CCC[C@@H]2[C@H]3CCCN4CCC[C@@H](CN12)[C@@H]34", "note": "[[Mat][C9]]", "values": [
      {"measurement": "Association constant KA", "setting": "[1]; 298.15 K", "value": "6.74 ± 0.44", "unit": "dm^3 mol^−1"},
      {"measurement": "Limiting molar conductivity Λ0", "setting": "[1]; 298.15 K", "value": "47.11 ± 0.02", "unit": "S cm^2 mol^−1"},
      {"measurement": "Association constant KA", "setting": "[1]; 303.15 K", "value": "4.14 ± 0.68", "unit": "dm^3 mol^−1"},
      {"measurement": "Limiting molar conductivity Λ0", "setting": "[1]; 303.15 K", "value": "52.90 ± 0.04", "unit": "S cm^2 mol^−1"},
      {"measurement": "Association constant KA", "setting": "[1]; 308.15 K", "value": "1.72 ± 1.03", "unit": "dm^3 mol^−1"},
      {"measurement": "Limiting molar conductivity Λ0", "setting": "[1]; 308.15 K", "value": "59.10 ± 0.07", "unit": "S cm^2 mol^−1"},
      {"measurement": "MIC", "setting": "[2]", "value": 30.7, "unit": "mM"},
      {"measurement": "IC50", "setting": "[3]", "value": 3150, "unit": "µM"},
      {"measurement": "Apparent molar volume at infinite dilution V^0 2,φ", "setting": "[4]; 293.15 K", "value": "353.45 ± 0.11", "unit": "cm^3 mol^−1"},
      {"measurement": "Apparent molar volume at infinite dilution V^0 2,φ", "setting": "[4]; 298.15 K", "value": "355.41 ± 0.17", "unit": "cm^3 mol^−1"},
      {"measurement": "Apparent molar volume at infinite dilution V^0 2,φ", "setting": "[4]; 303.15 K", "value": "357.32 ± 0.16", "unit": "cm^3 mol^−1"},
      {"measurement": "Apparent molar volume at infinite dilution V^0 2,φ", "setting": "[4]; 308.15 K", "value": "360.15 ± 0.14", "unit": "cm^3 mol^−1"},
      {"measurement": "cmc", "setting": "[5]; 293.15 K", "value": 0.00449, "unit": "mol/kg"},
      {"measurement": "cmc", "setting": "[5]; 298.15 K", "value": 0.00459, "unit": "mol/kg"},
      {"measurement": "cmc", "setting": "[5]; 303.15 K", "value": 0.00467, "unit": "mol/kg"},
      {"measurement": "cmc", "setting": "[5]; 308.15 K", "value": 0.00475, "unit": "mol/kg"},
      {"measurement": "cmc", "setting": "[5]; 313.15 K", "value": 0.00483, "unit": "mol/kg"},
      {"measurement": "ionization degree α", "setting": "[5]; 293.15 K", "value": 0.8848},
      {"measurement": "ionization degree α", "setting": "[5]; 298.15 K", "value": 0.8890},
      {"measurement": "ionization degree α", "setting": "[5]; 303.15 K", "value": 0.8957},
      {"measurement": "ionization degree α", "setting": "[5]; 308.15 K", "value": 0.8931},
      {"measurement": "ionization degree α", "setting": "[5]; 313.15 K", "value": 0.8922},
      {"measurement": "ΔG^0m", "setting": "[5]; 293.15 K", "value": -6.121, "unit": "kcal/mol"},
      {"measurement": "ΔH^0m", "setting": "[5]; 293.15 K", "value": -0.805, "unit": "kcal/mol"},
      {"measurement": "ΔS^0m", "setting": "[5]; 293.15 K", "value": 75.88, "unit": "J mol^−1 K^−1"},
      {"measurement": "−TΔS^0m", "setting": "[5]; 293.15 K", "value": -5.315, "unit": "kcal/mol"},
      {"measurement": "ΔG^0m", "setting": "[5]; 298.15 K", "value": -6.188, "unit": "kcal/mol"},
      {"measurement": "ΔH^0m", "setting": "[5]; 298.15 K", "value": -0.767, "unit": "kcal/mol"},
      {"measurement": "ΔS^0m", "setting": "[5]; 298.15 K", "value": 76.06, "unit": "J mol^−1 K^−1"},
      {"measurement": "−TΔS^0m", "setting": "[5]; 298.15 K", "value": -5.421, "unit": "kcal/mol"},
      {"measurement": "ΔG^0m", "setting": "[5]; 303.15 K", "value": -6.243, "unit": "kcal/mol"},
      {"measurement": "ΔH^0m", "setting": "[5]; 303.15 K", "value": -0.727, "unit": "kcal/mol"},
      {"measurement": "ΔS^0m", "setting": "[5]; 303.15 K", "value": 76.13, "unit": "J mol^−1 K^−1"},
      {"measurement": "−TΔS^0m", "setting": "[5]; 303.15 K", "value": -5.516, "unit": "kcal/mol"},
      {"measurement": "ΔG^0m", "setting": "[5]; 308.15 K", "value": -6.348, "unit": "kcal/mol"},
      {"measurement": "ΔH^0m", "setting": "[5]; 308.15 K", "value": -0.686, "unit": "kcal/mol"},
      {"measurement": "ΔS^0m", "setting": "[5]; 308.15 K", "value": 76.88, "unit": "J mol^−1 K^−1"},
      {"measurement": "−TΔS^0m", "setting": "[5]; 308.15 K", "value": -5.662, "unit": "kcal/mol"},
      {"measurement": "ΔG^0m", "setting": "[5]; 313.15 K", "value": -6.446, "unit": "kcal/mol"},
      {"measurement": "ΔH^0m", "setting": "[5]; 313.15 K", "value": -0.643, "unit": "kcal/mol"},
      {"measurement": "ΔS^0m", "setting": "[5]; 313.15 K", "value": 77.53, "unit": "J mol^−1 K^−1"},
      {"measurement": "−TΔS^0m", "setting": "[5]; 313.15 K", "value": -5.803, "unit": "kcal/mol"},
      {"measurement": "cmc", "setting": "[6]; Fluorescence (pyrene I1/I3), water", "value": 0.00461, "unit": "mol/kg"},
      {"measurement": "N agg (aggregation number)", "setting": "[6]; ST = 2.5 cmc, fluorescence quenching with CPC", "value": 64},
      {"measurement": "Log K o/w", "setting": "[7]; pH = 1.2 (SGF), 25 °C", "value": "−0.33"},
      {"measurement": "Log K o/w", "setting": "[7]; pH = 1.2 (SGF), 37 °C", "value": 0.14},
      {"measurement": "Log K o/w", "setting": "[7]; pH = 6.8 (SIF), 25 °C", "value": 0.02},
      {"measurement": "Log K o/w", "setting": "[7]; pH = 6.8 (SIF), 37 °C", "value": 0.34},
      {"measurement": "Log K o/w", "setting": "[7]; pH = 7.0 (ultrapure water), 25 °C", "value": 0.68},
      {"measurement": "Log K o/w", "setting": "[7]; pH = 7.0 (ultrapure water), 37 °C", "value": 0.81},
      {"measurement": "Log K o/w", "setting": "[7]; pH = 7.4 (SBF), 25 °C", "value": 0.96},
      {"measurement": "Log K o/w", "setting": "[7]; pH = 7.4 (SBF), 37 °C", "value": 1.12},
      {"measurement": "MIC", "setting": "[8]", "value": 3.84, "unit": "mM"},
      {"measurement": "T onset (onset decomposition temperature)", "setting": "[9]", "value": 196.3, "unit": "°C"},
      {"measurement": "MIC", "setting": "[10]", "value": 7.7, "unit": "mM"},
      {"measurement": "MIC", "setting": "[11]", "value": 0.96, "unit": "mM"},
      {"measurement": "IC50", "setting": "[12]", "value": 2120, "unit": "µM"}
    ]}
  ]
}
